Screens from PubChem.
Sampled rows, rich in hits. Any-hit rate of the full collection: about 1.9%.
PLCb3 inh = PLC-beta3 (human) inhibition, primary screen; actives 0.18% (n = 370,000); AID 720704; Purified PLC-beta3, fluorogenic substrate, fluorescence; inhibition, % at 12.2 µM
HGIII-sPLA2 inh = Blocks human group III sPLA2 activity | Q9NZ20 | QFRET BODIPY PC-A2 liposome hydrolysis, fluorescence | inhibition, % at 12.2 µM | actives 0.56% (n = 370,000);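 active = inhibition above mean plus 3 SD of compounds lying within the high and low control bounds, cut at about 19% in these data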
Target sequence (Q9NZ20 whole entry, looked up): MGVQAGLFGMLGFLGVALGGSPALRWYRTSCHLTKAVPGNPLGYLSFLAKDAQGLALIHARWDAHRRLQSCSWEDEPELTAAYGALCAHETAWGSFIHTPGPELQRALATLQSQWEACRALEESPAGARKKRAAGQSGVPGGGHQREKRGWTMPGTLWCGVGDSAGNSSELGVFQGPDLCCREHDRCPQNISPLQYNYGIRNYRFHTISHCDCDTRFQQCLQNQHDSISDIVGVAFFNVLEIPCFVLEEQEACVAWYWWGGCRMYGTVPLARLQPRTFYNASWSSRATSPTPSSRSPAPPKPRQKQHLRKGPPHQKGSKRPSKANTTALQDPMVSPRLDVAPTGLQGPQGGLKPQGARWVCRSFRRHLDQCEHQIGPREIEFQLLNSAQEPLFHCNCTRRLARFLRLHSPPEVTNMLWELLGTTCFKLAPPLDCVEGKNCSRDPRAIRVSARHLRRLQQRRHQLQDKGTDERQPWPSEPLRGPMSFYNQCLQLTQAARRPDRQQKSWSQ
Tb MetRS inh = blocks T. brucei methionyl-tRNA synthetase activity | purified T. brucei MetRS, ATP depletion, Kinase-Glo luminescence | inhibition, % at 11.9 µM | actives 0.4% (n = 360,000) | AID 624268;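 active = inhibition above a per-plate cutoff of the control wells' mean inhibition plus 3 SD, cut at about 5.5% in these data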
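Material – parasite MetRS enzyme · Medium – HEPES-MgCl2-KCl buffer plus DTT, spermine, BSA, pyrophosphatase · Reagent – ATP, methionine and E. coli bulk tRNA substrates · Times – 15 min enzyme-compound preincubation, 2 h reaction, 10 min detection, 25 °C · Measured by – luminescence of leftover ATP · Evaluation – percent inhibition relative to median high and low control wells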
PLC-gamma1 inh = inhibitors of human phospholipase C gamma1. P19174. purified PLC-gamma1, fluorogenic substrate, fluorescence. inhibition, % at 12.2 µM. actives 0.84% (n = 370,000). AID 720700; in the data active = inhibition above about 9.5%
PLCg1 ctr = inhibits human PLC-gamma1 in PLC-beta3 counter-screen; shares compounds with PLC-gamma1 inh; inhibition, % at 12.3 µM; actives 3.1% (n = 3,300); AID 743258; purified PLC-gamma1, fluorogenic substrate, fluorescence; in the data active = inhibition above about 9.5%
PLCb3 confirm = human PLC-beta3 inhibition, confirmation; shares compounds with PLC-gamma1 inh; purified PLC-beta3, fluorogenic substrate fluorescence; inhibition, % at 12.3 µM; actives 1% (n = 3,300); AID 743261
hGIII sPLA2 conf = human GIII-sPLA2 inhibition, confirmation; inhibition, % at 12.2 µM; recombinant hGIII-sPLA2, BODIPY PC-A2 QFRET fluorescence; AID 743280; actives 34% (n = 2,000); shares compounds with HGIII-sPLA2 inh;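 active = mean inhibition across triplicates above the hit cutoff set in the earlier primary screen, cut at about 19% in these data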
BODIPY interf = counter-screen for HGIII-sPLA2 inhibitors: 535nm fluorescence interference; shares compounds with HGIII-sPLA2 inh; BODIPY FL product fluorescence interference, QFRET; inhibition, % at 12.2 µM; actives 8.5% (n = 2,000); AID 743282;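 active = average inhibition above the solvent-only control mean plus 3 SD, cut at about 6% in these data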
BODIPY interf DR = counter-screen for HGIII-sPLA2 inhibitors: 535nm fluorescence interference, dose response; shares compounds with HGIII-sPLA2 inh; BODIPY FL product fluorescence interference, cell-free; 240 tested, under 10 active; IC50, µM;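 active = IC50 at or below 10 µM; inactive = IC50 above 10 µM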
Of the large screens only hits and unclear results are named; the others gave an inactive call (follow-up assays come after a bar, where shown). Cut-off read from the data, not from the text of the source, unless noted: active = inhibition above about 11%; inactive = the rest.

CCc1ccccc1N=Nc1c(N)[nH]n(-c2ccccc2)c1=O	none (no result: Tb MetRS inh)
COc1ccc(S(=O)(=O)N2CCCCCC2)cc1	none
C[C@@H]1CN([C@H](C)CO)C(=O)CCCn2nncc2CO[C@H]1CN(C)C(=O)Nc1cccc(Oc2ccccn2)c1	HGIII-sPLA2 inh 20, PLC-gamma1 inh 9.7 | PLCg1 ctr inactive | PLCb3 confirm inactive | hGIII sPLA2 conf inactive | BODIPY interf inactive
FC(F)(F)C1=Nc2cccc3cccc(c23)N1	HGIII-sPLA2 inh 28, PLC-gamma1 inh 13 | PLCg1 ctr 12 | PLCb3 confirm inactive | hGIII sPLA2 conf 32 | BODIPY interf 12
Cc1ccc(OCC(=O)Nc2cc(S(=O)(=O)N3CCCCC3)ccc2C)c([N+](=O)[O-])n1	HGIII-sPLA2 inh 21, PLC-gamma1 inh 10 | PLCg1 ctr inactive | PLCb3 confirm inactive | hGIII sPLA2 conf inactive | BODIPY interf inactive
NC(N)=N/N=C(\N=Nc1ccccc1)c1cccc2cccnc12	none
O=C(NC(=S)Nc1ccccc1N1CCCC1)c1ccccc1[N+](=O)[O-]	none
O=C(CSc1nc2[nH]ncc2c(=O)[nH]1)NCc1ccc(F)cc1	HGIII-sPLA2 inh 96, PLC-gamma1 inh 12 | PLCg1 ctr inactive | PLCb3 confirm inactive | hGIII sPLA2 conf inactive | BODIPY interf inactive
COc1ccc(S(=O)(=O)N2CCN(C3CCCCCCC3)CC2)cc1	none
C#CCOCCOCCOCCNc1nc(N2CCN(C(=O)[C@H](CCCCN)n3cc([C@@H](N)C(C)CC)nn3)CC2)nc(N2CCN(C(=O)[C@H](CCCCN)n3cc([C@@H](N)C(C)CC)nn3)CC2)n1 (stereo not given in full)	HGIII-sPLA2 inh 20, PLC-gamma1 inh 10 (no result: Tb MetRS inh) | PLCg1 ctr inactive | PLCb3 confirm inactive | hGIII sPLA2 conf inactive | BODIPY interf inactive
CN(C)c1ccc(/C=N/NC(N)=S)cc1[N+](=O)[O-]	HGIII-sPLA2 inh 21, PLC-gamma1 inh 16 | PLCg1 ctr inactive | PLCb3 confirm inactive | hGIII sPLA2 conf 20 | BODIPY interf inactive
CN(C)C(=O)OCC1COc2ccccc2O1 (stereo not given)	HGIII-sPLA2 inh 21, PLC-gamma1 inh 9.9 | PLCg1 ctr inactive | PLCb3 confirm inactive | hGIII sPLA2 conf inactive | BODIPY interf inactive
Cc1ccc(Nc2nnc(SCC(=O)N(C)C3CCS(=O)(=O)C3)s2)cc1 (stereo not given)	none
Cc1ccc([C@H]2C[C@]34CN(Cc5ccccc5)S(=O)(=O)[C@H]3C[C@H]2O4)cc1	none (no result: Tb MetRS inh)
CCOc1nc(Nc2ccc([N+](=O)[O-])cc2)nc(NC(C)(C)C)n1	HGIII-sPLA2 inh 21, PLC-gamma1 inh 9.8 | PLCg1 ctr inactive | PLCb3 confirm inactive | hGIII sPLA2 conf inactive | BODIPY interf inactive
COCCn1c(C)cc(C(=O)COC(=O)c2ccccc2Br)c1C	none
CCN(CC)C(=O)CC[C@@H]1CC[C@]2(CCCN(Cc3cccnc3)C2)O1	none (no result: Tb MetRS inh)
COc1ccc(NC(=O)CSc2nc3ccc(OC)cc3[nH]2)cc1	none
O=c1c(Cl)c(Cl)cnn1Cc1ccccc1Cl	none (no result: Tb MetRS inh)
COc1cccc(Nc2cc(C)c3ccccc3n2)c1	none
CC(C)(C)c1ccc(CNc2nc(-c3ccccn3)nnc2-c2ccccc2)cc1	HGIII-sPLA2 inh 40, PLC-gamma1 inh 18 (no result: Tb MetRS inh) | PLCg1 ctr 14 | PLCb3 confirm 15 | hGIII sPLA2 conf inactive | BODIPY interf inactive
Cc1ccc(Cn2cccc2C2=NC(C)CO2)cc1 (stereo not given)	HGIII-sPLA2 inh 21, PLC-gamma1 inh 11 | PLCg1 ctr inactive | PLCb3 confirm inactive | hGIII sPLA2 conf inactive | BODIPY interf inactive
CCCNC(=S)N(Cc1ccccc1)Cc1nc2ccccc2c(=O)[nH]1	HGIII-sPLA2 inh 22, PLC-gamma1 inh 20 | PLCg1 ctr inactive | PLCb3 confirm inactive | hGIII sPLA2 conf inactive | BODIPY interf inactive
O=C(NC1=C(Nc2ccc(Cl)cc2)C(=O)c2ccccc2C1=O)c1ccccc1	none
c1ccc2cc(Cn3ccc4ccc(-c5ccc6ccn(Cc7ccc8ccccc8c7)c6c5)cc43)ccc2c1	none (no result: Tb MetRS inh)
COP(=O)(O)C(COCCC(CC(C)C)NC(=O)OCc1ccccc1[N+](=O)[O-])NC(=O)OCc1ccccc1 (stereo not given)	none (no result: Tb MetRS inh)
Cc1ccc2cc(CCNC(=O)c3cccc([N+](=O)[O-])c3)c(=O)[nH]c2c1C	HGIII-sPLA2 inh 22, PLC-gamma1 inh 10 | PLCg1 ctr inactive | PLCb3 confirm inactive | hGIII sPLA2 conf inactive | BODIPY interf inactive
NC(N)=N/N=C(\N=Nc1ccccc1)c1ccc(Cl)cc1	HGIII-sPLA2 inh 27, PLC-gamma1 inh 10 | PLCg1 ctr inactive | PLCb3 confirm inactive | hGIII sPLA2 conf 34 | BODIPY interf inactive | BODIPY interf DR inactive
Cc1nc2cc(C(=O)N3CCN(C(=O)C(Cl)Cl)CC3)ccc2n1C1CCCC1	none (no result: Tb MetRS inh)
CSc1nnc(-c2cc(C)on2)n1-c1ccccc1	HGIII-sPLA2 inh 20, PLC-gamma1 inh 11 | PLCg1 ctr inactive | PLCb3 confirm inactive | hGIII sPLA2 conf inactive | BODIPY interf inactive
CC(C)(C)NC(=O)c1cccc2c1OC(C)(C)C2	HGIII-sPLA2 inh 24, PLC-gamma1 inh 16 | PLCg1 ctr inactive | PLCb3 confirm inactive | hGIII sPLA2 conf inactive | BODIPY interf inactive
CC(C)C[C@H](NC(=O)c1[nH]cnc1C(=O)N[C@@H](C)C(=O)OC(C)(C)C)C(=O)OC(C)(C)C	PLCb3 inh 11, HGIII-sPLA2 inh 23 | PLCg1 ctr inactive | PLCb3 confirm inactive | hGIII sPLA2 conf inactive | BODIPY interf inactive
Cc1cc2c(c(=O)n1CCN(C)C)C(c1ccc(Cl)cc1)C(C#N)=C(N)O2 (stereo not given)	none
O=C(NNC(=S)NC(=O)c1ccccc1[N+](=O)[O-])c1ccc(Cl)cc1Cl	none
CC(=O)Nc1cc(S(=O)(=O)Nc2ccccc2C)c(C)cc1C	PLC-gamma1 inh 9.8 | PLCg1 ctr inactive | PLCb3 confirm inactive
Cc1cccc(NC2=C(NC(=O)c3ccccc3)C(=O)c3ccccc3C2=O)c1	HGIII-sPLA2 inh 24, PLC-gamma1 inh 10 | PLCg1 ctr inactive | PLCb3 confirm inactive | hGIII sPLA2 conf 23 | BODIPY interf inactive
O=C(C1CC1)N1CCc2cc(Br)c(S(=O)(=O)NCCCN3CCCCC3)cc21	none (no result: Tb MetRS inh)
CCCCOc1ccc(Br)cc1CSC(=N)N	HGIII-sPLA2 inh 44, PLC-gamma1 inh 10 | PLCg1 ctr inactive | PLCb3 confirm inactive | hGIII sPLA2 conf 25 | BODIPY interf inactive
